Laboratory results reported in article PMC4112162 (Biochimica et biophysica acta, 2014).

T1: hCBS (human cystathionine β-synthase) (Homo sapiens, UniProt P35520)
T1 sequence (P35520 1-551): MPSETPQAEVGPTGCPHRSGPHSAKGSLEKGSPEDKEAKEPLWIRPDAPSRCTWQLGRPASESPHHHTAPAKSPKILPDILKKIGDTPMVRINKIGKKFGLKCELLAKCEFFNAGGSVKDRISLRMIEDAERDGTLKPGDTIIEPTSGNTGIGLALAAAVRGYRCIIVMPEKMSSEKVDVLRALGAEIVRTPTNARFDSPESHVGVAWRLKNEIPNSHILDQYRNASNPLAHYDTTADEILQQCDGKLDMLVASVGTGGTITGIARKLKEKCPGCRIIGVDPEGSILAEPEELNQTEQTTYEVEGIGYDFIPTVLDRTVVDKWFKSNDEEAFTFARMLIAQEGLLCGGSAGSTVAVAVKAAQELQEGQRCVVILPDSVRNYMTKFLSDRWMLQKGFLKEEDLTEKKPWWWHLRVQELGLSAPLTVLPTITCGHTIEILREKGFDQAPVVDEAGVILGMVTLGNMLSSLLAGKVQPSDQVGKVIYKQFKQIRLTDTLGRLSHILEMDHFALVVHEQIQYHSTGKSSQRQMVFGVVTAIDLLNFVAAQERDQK

T2: Human cystathionine beta-synthase (human), P35520
T2 chain: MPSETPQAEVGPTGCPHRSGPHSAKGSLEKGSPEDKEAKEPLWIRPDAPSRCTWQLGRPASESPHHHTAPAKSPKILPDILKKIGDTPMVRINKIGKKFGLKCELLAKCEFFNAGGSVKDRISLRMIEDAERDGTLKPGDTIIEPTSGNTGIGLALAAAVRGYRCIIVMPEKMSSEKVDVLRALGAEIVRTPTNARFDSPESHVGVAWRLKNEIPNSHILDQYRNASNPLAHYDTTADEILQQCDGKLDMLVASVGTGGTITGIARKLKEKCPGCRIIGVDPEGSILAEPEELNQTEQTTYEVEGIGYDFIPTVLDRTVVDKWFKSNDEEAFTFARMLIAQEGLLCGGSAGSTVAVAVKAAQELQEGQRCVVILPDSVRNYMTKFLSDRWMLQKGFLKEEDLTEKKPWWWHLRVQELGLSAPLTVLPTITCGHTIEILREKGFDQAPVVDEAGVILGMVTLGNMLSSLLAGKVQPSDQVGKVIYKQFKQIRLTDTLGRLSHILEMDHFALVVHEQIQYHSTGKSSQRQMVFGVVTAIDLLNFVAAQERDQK


Key:
[1] = molecular target: T1, hCBS (human cystathionine β-synthase); assay: radioisotope CBS activity assay with L-[U-14C]serine; type: biochemical
[2] = molecular target: T1, hCBS (human cystathionine β-synthase); assay: isothermal titration calorimetry, two independent types of sites model; type: binding
Outline: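 Purified human CBS in 20 mM Hepes pH 7.4 titrated with SAM by ITC. Without salt: 8 μM tetramer, 50 injections of 0.7 mM SAM spaced 150 s. With 200 mM NaCl: 20 μM tetramer, 19 injections of 1.06 mM SAM spaced 250 s. Isotherms fitted to a two independent types of sites model; salt titrations repeated in four independent experiments.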

[3] = molecular target: T2, Human cystathionine beta-synthase …; assay: dynamic light scattering; settings: remark: other sources report otherwise

| Molecule | EC50 [1] [nM] | Kd [2] [nM] | stoichiometry N [3] |
| --- | --- | --- | --- |
| C[S+](CC[C@H](N)C(=O)O)C[C@H]1O[C@@H](n2cnc3c(N)ncnc32)[C@H](O)[C@@H]1O (stereo partly drawn) [SAM] | 3700 ± 200 | 13 | – |
| Human cystathionine beta-synthase, P35520 1-551 (enzyme) MPSETPQAEVGPTGCPHRSGPHSAKGSLEKGSPEDKEAKEPLWIRPDAPSRCTWQLGRPASESPHHHTAPAKSPKILPDILKKIGDTPMVRINKIGKKFGLKCELLAKCEFFNAGGSVKDRISLRMIEDAERDGTLKPGDTIIEPTSGNTGIGLALAAAVRGYRCIIVMPEKMSSEKVDVLRALGAEIVRTPTNARFDSPESHVGVAWRLKNEIPNSHILDQYRNASNPLAHYDTTADEILQQCDGKLDMLVASVGTGGTITGIARKLKEKCPGCRIIGVDPEGSILAEPEELNQTEQTTYEVEGIGYDFIPTVLDRTVVDKWFKSNDEEAFTFARMLIAQEGLLCGGSAGSTVAVAVKAAQELQEGQRCVVILPDSVRNYMTKFLSDRWMLQKGFLKEEDLTEKKPWWWHLRVQELGLSAPLTVLPTITCGHTIEILREKGFDQAPVVDEAGVILGMVTLGNMLSSLLAGKVQPSDQVGKVIYKQFKQIRLTDTLGRLSHILEMDHFALVVHEQIQYHSTGKSSQRQMVFGVVTAIDLLNFVAAQERDQK | – | – | 4 |
